Key:
HepG2 [1] = assay: Cytotoxicity against human HepG2 cells assessed as reduction in cell viability incubated for 72 hrs by MTT assay; assay type: cell-based; conditions: hepg2, 72 h
In short: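 HepG2 plated 24 h before dosing. Compound at 8 concentrations in triplicate, serially diluted in 0.5% DMSO growth medium, for 72 h. MTT loaded 1 h before end; solubilised in DMSO, read at 570 nm. Significance limits come from vehicle wells. Minimum effective concentration taken from the lowest concentration exceeding significance; AC50 fitted when dose-response is clear.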

HepG2 [2] = assay: Antioxidant activity in human HepG2 cells assessed as decrease in FFA-induced NADPH oxidase activity by lucigenin-enhanced chemiluminescence based scintillation counting method relative to control; assay type: functional
In short: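 HepG2 cells given FFA-BSA (palmitate 100 µmol/L) with glycomimetics 1 µmol/L for 3 h, or 12 h pretreatment then 3 h palmitate. Homogenized in 20 mmol/L H2KPO4/1 mmol/L EDTA with protease inhibitors. 50 µg protein with NADPH 100 µmol/L and lucigenin 5 µmol/L; luminescence over 200 s. Basal activity subtracted; expressed as RLU/min/µg protein.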

[3] = Chemical stability of compound; assay type: physicochemical
HepG2 (Homo sapiens) = assay: Cytotoxicity against HepG2 cells assessed as reduction in cell viability incubated for 72 hrs by MTT assay; conditions: hepg2, 72 h
[4] = molecular target: T1, Nitric oxide synthase 3 (Homo sapiens) (UniProt P29474); assay: Induction of eNOS phosphorylation in FFA-induced oxidatively stress human HepG2 cells by Western blot analysis relative to control; parameters: concentration or dose not given beside the values
T1 sequence (whole entry): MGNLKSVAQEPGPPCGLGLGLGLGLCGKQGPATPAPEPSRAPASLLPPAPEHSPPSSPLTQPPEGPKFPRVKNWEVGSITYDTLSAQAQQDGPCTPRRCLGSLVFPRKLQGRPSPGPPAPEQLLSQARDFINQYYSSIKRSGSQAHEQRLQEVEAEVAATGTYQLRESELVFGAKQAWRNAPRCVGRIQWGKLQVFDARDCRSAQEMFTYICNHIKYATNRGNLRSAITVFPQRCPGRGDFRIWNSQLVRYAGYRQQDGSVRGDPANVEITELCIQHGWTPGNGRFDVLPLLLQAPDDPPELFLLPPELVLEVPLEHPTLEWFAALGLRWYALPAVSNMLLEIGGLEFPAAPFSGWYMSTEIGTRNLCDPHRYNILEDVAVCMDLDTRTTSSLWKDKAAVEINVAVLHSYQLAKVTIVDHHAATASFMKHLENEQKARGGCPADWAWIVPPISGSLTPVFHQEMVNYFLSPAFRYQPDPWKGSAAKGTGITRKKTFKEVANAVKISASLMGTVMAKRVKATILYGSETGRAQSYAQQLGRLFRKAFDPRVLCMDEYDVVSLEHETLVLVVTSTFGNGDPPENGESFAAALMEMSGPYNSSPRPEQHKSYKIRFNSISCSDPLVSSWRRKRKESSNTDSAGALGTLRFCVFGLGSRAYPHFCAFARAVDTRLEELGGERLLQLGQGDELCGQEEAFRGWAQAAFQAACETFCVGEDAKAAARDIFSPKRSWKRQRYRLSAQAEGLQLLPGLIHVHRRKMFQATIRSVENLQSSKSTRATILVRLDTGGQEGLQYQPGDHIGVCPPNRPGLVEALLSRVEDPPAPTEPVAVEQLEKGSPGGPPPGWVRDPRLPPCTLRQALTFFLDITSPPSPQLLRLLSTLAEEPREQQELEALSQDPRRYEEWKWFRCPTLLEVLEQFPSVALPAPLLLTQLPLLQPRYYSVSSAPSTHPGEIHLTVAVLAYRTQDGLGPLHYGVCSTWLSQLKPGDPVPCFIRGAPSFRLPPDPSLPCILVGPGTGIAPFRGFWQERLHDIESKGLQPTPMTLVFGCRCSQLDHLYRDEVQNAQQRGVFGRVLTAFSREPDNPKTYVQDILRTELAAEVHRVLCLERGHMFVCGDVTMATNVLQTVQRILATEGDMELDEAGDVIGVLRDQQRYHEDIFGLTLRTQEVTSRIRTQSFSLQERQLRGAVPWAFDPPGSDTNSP
In short: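 HepG2 stressed with palmitate 100 µmol/L-BSA plus glycomimetics 1 µmol/L. Lysed in RIPA, 30 µg protein by SDS-PAGE onto PVDF. Blocked 1 h in 5% milk/TBS-T; rabbit anti-phospho-eNOS overnight at 4 °C, HRP secondary 1 h at RT, ECL detection. Signal quantified by densitometry.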

HepG2 [5] = assay: Antioxidant activity in human HepG2 cells assessed as decrease in FFA-induced oxidatively stress by measuring NO production using DAF-2 by H2DCFDA dye based fluorescence assay relative to control; assay type: functional; parameters: concentration or dose not given beside the values
In short: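 Palmitate (100 µmol/L)-BSA stressed HepG2 with glycomimetics 1 µmol/L (3 h co-treatment or 12 h pretreatment). For NO: L-arginine 100 µmol/L for 5 min at 37 °C, DAF-2 0.1 µmol/L for 2 min, then A23187 for 30 min; ex 485/em 540 nm, autofluorescence subtracted. L-NAME 100 µmol/L in some runs. ROS: CM-H2DCFDA 10 µmol/L, 30 min, 37 °C, ex 490/em 540 nm.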

HepG2 [6] = assay: Antioxidant activity in human HepG2 cells assessed as decrease in FFA-induced ROS production after 24 hrs by ethidium/DAPI based fluorescence assay relative to control; assay type: functional
In short: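 Cells in serum-free DMEM with 2% fatty-acid-free BSA or palmitate-BSA (100 µmol/L) plus glycomimetics (1 or 10 µmol/L) for 24 h. Then 10 µmol/L dihydroethidium in Hepes-buffered solution for 30 min, DAPI 0.3 µmol/L counterstain. Fluorescence microscopy with constant imaging settings; ROS taken as ethidium/DAPI fluorescence ratio.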

[7] = molecular target: Voltage-gated inwardly rectifying potassium channel KCNH2 (Homo sapiens, UniProt Q12809); assay: Inhibition of recombinant human ERG expressed in CHO cells at -80 mV holding potential by automated patch clamp method; assay type: cell-based
In short: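 hERG-CHO cells on automated IonWorks patch clamp at room temperature. Extracellular DPBS pH 7.2, HEPES-buffered intracellular solution, amphotericin B perforation. Compounds typically at 0.008–25 µM (5-fold steps, final DMSO 0.25%), 300 s exposure, 4 replicate wells. Response is post/pre current ×100; IC50 from Hill fit.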

[8] = Metabolic stability in rat liver microsomes assessed as intrinsic clearance at 3 uM measured up to 45 mins in presence of NADPH by LC-MS/MS analysis; assay type: ADME, Microsome; conditions: read-out: CLH
In short: (§1)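 Pooled liver microsomes 0.5 mg/mL protein in 0.1 M phosphate pH 7.4 with compound 3 µM (0.25% DMSO), prewarmed at 37 °C. Started with NADPH 1 mM; sampled at 0, 5, 15, 30, 45 min into methanol. Minus-NADPH control at 45 min; single incubations. t½ = 0.693/k; CLint = V×0.693/t½ in µL/min/mg protein.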

[9] = Kinetic solubility of compound in PBS at pH 7.4 incubated for 2 hrs by turbidometric analysis; assay type: physicochemical; conditions: read-out: Kinetic_solubility
In short: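 DMSO solutions diluted 1 in 100 into 0.01 M PBS pH 7.4 (final 1% DMSO) to give 1–100 µM; 7 replicate wells. Incubated 2 h at 37 °C, absorbance read at 620 nm. Solubility estimated as the concentration raising absorbance above vehicle.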

[10] = Metabolic stability in mouse liver microsomes assessed as half life at 3 uM measured up to 45 mins in presence of NADPH by LC-MS/MS analysis; assay type: ADME, Microsome; in short: as §1
[11] = Metabolic stability in mouse liver microsomes assessed as intrinsic clearance at 3 uM measured up to 45 mins in presence of NADPH by LC-MS/MS analysis; assay type: ADME, Microsome; conditions: read-out: CLH; in short: as §1
[12] = Metabolic stability in rat liver microsomes assessed as half life at 3 uM measured up to 45 mins in presence of NADPH by LC-MS/MS analysis; assay type: ADME, Microsome; in short: as §1

Chain of Voltage-gated inwardly rectifying potassium channel KCNH2 (Q12809 whole entry): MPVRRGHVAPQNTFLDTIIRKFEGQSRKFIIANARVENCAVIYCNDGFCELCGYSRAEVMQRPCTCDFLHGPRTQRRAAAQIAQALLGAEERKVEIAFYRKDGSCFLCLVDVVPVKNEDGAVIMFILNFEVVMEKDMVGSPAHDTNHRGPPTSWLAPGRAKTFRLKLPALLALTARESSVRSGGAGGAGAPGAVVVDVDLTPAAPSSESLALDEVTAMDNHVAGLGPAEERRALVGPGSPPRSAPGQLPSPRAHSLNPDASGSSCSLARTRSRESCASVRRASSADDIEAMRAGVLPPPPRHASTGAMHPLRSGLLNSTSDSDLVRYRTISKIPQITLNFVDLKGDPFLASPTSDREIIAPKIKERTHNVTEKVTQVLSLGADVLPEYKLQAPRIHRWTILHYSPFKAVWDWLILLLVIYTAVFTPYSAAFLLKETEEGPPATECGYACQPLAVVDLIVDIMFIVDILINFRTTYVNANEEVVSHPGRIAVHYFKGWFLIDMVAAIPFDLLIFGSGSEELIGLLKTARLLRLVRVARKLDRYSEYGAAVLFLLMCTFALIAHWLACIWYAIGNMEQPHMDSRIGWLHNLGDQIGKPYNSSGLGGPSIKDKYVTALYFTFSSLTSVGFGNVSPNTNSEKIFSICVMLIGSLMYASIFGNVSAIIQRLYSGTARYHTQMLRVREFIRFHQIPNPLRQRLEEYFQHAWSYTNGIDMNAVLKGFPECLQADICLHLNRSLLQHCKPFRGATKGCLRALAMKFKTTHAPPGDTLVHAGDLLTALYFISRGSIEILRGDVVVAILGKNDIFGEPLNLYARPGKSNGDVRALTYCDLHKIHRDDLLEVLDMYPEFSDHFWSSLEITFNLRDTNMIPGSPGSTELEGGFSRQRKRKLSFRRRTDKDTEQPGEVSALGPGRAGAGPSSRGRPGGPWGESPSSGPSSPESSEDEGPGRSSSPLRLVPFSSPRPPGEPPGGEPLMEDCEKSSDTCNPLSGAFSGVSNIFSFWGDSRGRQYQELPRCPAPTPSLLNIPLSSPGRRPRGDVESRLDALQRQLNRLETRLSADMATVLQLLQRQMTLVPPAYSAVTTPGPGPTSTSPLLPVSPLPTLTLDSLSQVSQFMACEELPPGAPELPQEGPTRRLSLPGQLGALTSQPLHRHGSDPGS

SMILES	Stabilty [3]	Activity [4]	microsomal CLint at 3 µM [8]	solubility kinetic at 2 h [9]	half-life at 3 µM [10]	microsomal CLint at 3 µM [11]	half-life at 3 µM [12]	Activity (HepG2 [1])	inhibition (INH) (HepG2 [2])	Activity (HepG2 (Homo sapiens))	Activity (HepG2 [5])	inhibition (INH) (HepG2 [6])	IC50 [7]
COC(=O)c1cc(OC[C@@H](COS(=O)(=O)[O-])OS(=O)(=O)[O-])ccc1OCCCCOS(=O)(=O)[O-].[Na+].[Na+].[Na+]	Stable	397%	–	–	–	–	–	Non-Toxic	27%	Non-Toxic	63%	39%	–
COC(=O)c1cc(OC[C@H](O)CO)ccc1OC[C@@H](O)CO (mixture of isomers)	–	286%	–	–	–	–	–	–	26%	–	46%	36%	–
O=C([O-])c1cc(OC[C@H](O)CO)ccc1OC[C@@H](O)CO.[Na+] (mixture of isomers)	–	312%	–	–	–	–	–	–	21%	–	41%	23%	–
O=C([O-])c1cc(OC[C@@H](O)CO)ccc1OC[C@H](O)CO.[Na+] (mixture of isomers)	–	294%	–	–	–	–	–	–	27%	–	52%	19%	–

Second part, led by results:

Stabilty [3]	Activity [4]	microsomal CLint at 3 µM [8]	solubility kinetic at 2 h [9]	half-life at 3 µM [10]	microsomal CLint at 3 µM [11]	half-life at 3 µM [12]	SMILES	Activity (HepG2 [1])	inhibition (INH) (HepG2 [2])	Activity (HepG2 (Homo sapiens))	Activity (HepG2 [5])	inhibition (INH) (HepG2 [6])	IC50 [7]
Stable	318%	0.649 µL/min/mg	> 100 µM	8.03 h	2.88 µL/min/mg	35.7 h	COC(=O)c1cc(OC[C@H](COS(=O)(=O)[O-])OS(=O)(=O)[O-])ccc1OC[C@@H](COS(=O)(=O)[O-])OS(=O)(=O)[O-].[Na+].[Na+].[Na+].[Na+]	Non-Toxic	31%	Non-Toxic	62%	29%	> 25 µM
Stable	342%	9.56 µL/min/mg	> 100 µM	30.7 h	0.755 µL/min/mg	2.42 h	COC(=O)c1cc(OC[C@@H](COS(=O)(=O)[O-])OS(=O)(=O)[O-])ccc1OC[C@H](COS(=O)(=O)[O-])OS(=O)(=O)[O-].[Na+].[Na+].[Na+].[Na+]	Non-Toxic	29%	Non-Toxic	110%	28%	–
Stable	613%	–	–	–	–	–	COC(=O)c1cc(OC[C@H](COS(=O)(=O)[O-])OS(=O)(=O)[O-])ccc1OCCCCOS(=O)(=O)[O-].[Na+].[Na+].[Na+]	Non-Toxic	31%	Non-Toxic	52%	23%	–

Source: ChEMBL document CHEMBL4732020, “The modulatory role of sulfated and non-sulfated small molecule heparan sulfate-glycomimetics in endothelial dysfunction: absolute structural clarification, molecular docking and simulated dynamics, SAR analyses and ADMET studies” (RSC Med Chem, 2021)
